Measurements reported in ChEMBL document CHEMBL1152702, “Synthesis and biological evaluation of some new 1,4-dihydropyridines containing different ester substitute and diethyl carbamoyl group as anti-tubercular agents” (Bioorg Med Chem, 2009).
Converted amounts (≈) assume the structure as drawn.

Assays:
[1] = test system: Mycobacterium tuberculosis; test: Antimycobacterial activity against Mycobacterium tuberculosis H37Rv ATCC 27294 after 21 days by agar proportion method; format: functional; conditions: 504 h
Summary of the method: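 Agar proportion method on Middlebrook 7H10 with glycerol and OADC, compounds added from DMSO solutions at […]. H37Rv was grown in 7H9 broth at 37 °C for 4–7 days and adjusted to McFarland no. 1. The 10^-2 and 10^-4 dilutions were the inocula. MIC was read after 21 days at 37 °C under 5–7% CO₂.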

[2] = Antagonist activity at calcium channel in guinea pig ileum assessed as inhibition of KCl-induced contraction of ileal longitudinal smooth muscle pretreated 15 mins before KCl challenge; format: functional, tissue-based; conditions: Cavia porcellus

Structure (SMILES)	MIC [1] [µM]	IC50 [2] [µM]
CCN(CC)C(=O)C1=C(C)NC(C)=C(C(=O)OCCCCCc2ccccc2)C1c1ncc([N+](=O)[O-])n1C (stereo not drawn)	2 (≈ 1.05 µg/mL)	24
CCCCOC(=O)C1=C(C)NC(C)=C(C(=O)N(CC)CC)C1c1ncc([N+](=O)[O-])n1C (stereo not drawn)	1 (≈ 0.434 µg/mL)	8.57
CCN(CC)C(=O)C1=C(C)NC(C)=C(C(=O)OCc2ccccc2)C1c1ncc([N+](=O)[O-])n1C (stereo not drawn)	1 (≈ 0.468 µg/mL)	4.2
CCN(CC)C(=O)C1=C(C)NC(C)=C(C(=O)OCCCc2ccccc2)C1c1ncc([N+](=O)[O-])n1C (stereo not drawn)	1 (≈ 0.496 µg/mL)	2.7
CCCOC(=O)C1=C(C)NC(C)=C(C(=O)N(CC)CC)C1c1ncc([N+](=O)[O-])n1C (stereo not drawn)	2 (≈ 0.839 µg/mL)	12
CCN(CC)C(=O)C1=C(C)NC(C)=C(C(=O)OC)C1c1ncc([N+](=O)[O-])n1C (stereo not drawn)	> 500	32.2
CCN(CC)C(=O)C1=C(C)NC(C)=C(C(=O)OC(C)C)C1c1ncc([N+](=O)[O-])n1C (stereo not drawn)	> 500	18.8
CCN(CC)C(=O)C1=C(C)NC(C)=C(C(=O)OCCc2ccccc2)C1c1ncc([N+](=O)[O-])n1C (stereo not drawn)	1 (≈ 0.482 µg/mL)	2.4
CCN(CC)C(=O)C1=C(C)NC(C)=C(C(=O)OCCCCc2ccccc2)C1c1ncc([N+](=O)[O-])n1C (stereo not drawn)	2 (≈ 1.02 µg/mL)	3.5
CCOC(=O)C1=C(C)NC(C)=C(C(=O)N(CC)CC)C1c1ncc([N+](=O)[O-])n1C (stereo not drawn)	250 (≈ 101 µg/mL)	29.7
NNC(=O)c1ccncc1 [ISONIAZID]	1 (≈ 0.137 µg/mL)	–
COC(=O)C1=C(C)NC(C)=C(C(=O)OC)C1c1ccccc1[N+](=O)[O-] [NIFEDIPINE]	–	0.00107
CO[C@H]1/C=C/O[C@@]2(C)Oc3c(C)c(O)c4c(O)c(c(/C=N/N5CCN(C)CC5)c(O)c4c3C2=O)NC(=O)/C(C)=C\C=C\[C@H](C)[C@H](O)[C@@H](C)[C@@H](O)[C@@H](C)[C@H](OC(C)=O)[C@@H]1C [RIFAMPIN]	1 (≈ 0.823 µg/mL)	–
